The subject of series [1] is HCT-116. The series is described as follows: Antitumor activity against human HCT-116 cells xenografted in BomTac:NMRI-Foxn1nu mouse assessed as T/C at 20 mg/kg, iv administered twice a week upto 6 weeks relative to control. Type of series: functional. Put shortly: (§1)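 Female nude mice bore s.c. HCT 116 (2×10^6 cells), NCI-H460 (1×10^6 cells) or serially transplanted CXB1 tumor pieces. At ~50–100 mm³, mice were randomized into groups of 10 and dosed i.v. (0.1 N HCl/saline) or by gavage (0.5% hydroxyethyl-cellulose) at 10 mL/kg. Calipers read thrice weekly, volume = length×width²×π/6. T/C from median volumes on the last day.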
(In general: A xenograft is tissue or cells of one species grown in another, often human tumour cells in immunodeficient mice.)

A short description of series [2]: Drug uptake in human HCT-116 cells xenografted in BomTac:NMRI-Foxn1nu mouse at 35 mg/kg, iv measured after 8 hrs by HPLC-MS/MS analysis. Type of series: ADME, organism-based, Neoplasm. The note with it: tumour (HCT-116 xenograft). The method, boiled down:
(§2)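 Female nude mice bearing s.c. HCT 116 xenografts (2 × 10⁶ cells), n = 3 per time point, given a single i.v. dose. Tumor, organs and EDTA plasma collected at 1, 8, 24, 48, 96 and 168 h. Tissue extracts and plasma analysed by HPLC-MS/MS. Tissue nmol/mg converted to nmol/L assuming density 1.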

Series [3] deals with HCT-116. The series is described as follows: Antitumor activity against human HCT-116 cells xenografted in BomTac:NMRI-Foxn1nu mouse assessed as tumor growth delay at 15 mg/kg, iv administered twice a week on consecutive days. The conditions noted are these: time 7.0 day. Type of series: functional, organism-based. Put shortly:
as §1

Series [4] has as its system NCI-H460. Nature of the series: Antimitotic activity against human NCI-H460 cells assessed as cell cycle block in G2-M phase measuring by accumulation of 4N DNA content at 100 nmol/L incubated for 24 hrs by PI staining based flow cytometric analysis. Type of series: functional. Put shortly: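 Log-phase NCI-H460 cells were treated with 0.1% DMSO or inhibitor (dose series for 24 h; 100 nmol/L time course at 0, 24, 48, 72 h). Cells were fixed in 80% ethanol, permeabilized with 0.25% Triton X-100 for 5 min, then given 0.1% RNase plus 10 µg/mL propidium iodide for 20 min at RT. DNA content was read by flow cytometry.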

A short description of series [5]: AUC (0 to infinity) in Wistar rat at 10 mg/kg, iv by HPLC-MS/MS analysis. The note with it: in vivo. The format is ADME, organism-based. The method, boiled down:
(§3)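 Single i.v. dose: male Wistar rats (n=4) by 5-min infusion, female nude mice (n=3). EDTA plasma was sampled at various times and extracted with internal standard, NaOH, methanol/formic acid and acetonitrile. Analysis by LC-MS/MS (ESI+, C18, ammonium acetate pH 4.0/acetonitrile gradient). Noncompartmental parameters; AUC by trapezoidal rule.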

Series [6] is described as follows: AUC (0 to 24 hrs) in human HCT-116 cells xenografted in BomTac:NMRI-Foxn1nu mouse at 25 mg/kg, iv administered twice a week upto 6 weeks by HPLC-MS/MS analysis. Type of series: ADME, organism-based. The conditions noted are these: in vivo, 1008 h.
The test system of series [7] is HCT-116. The series is described as follows: Antitumor activity against human HCT-116 cells xenografted in BomTac:NMRI-Foxn1nu mouse assessed as the number of apoptotic cells in large intestine at 40 mg/kg, iv. The format is functional, organism-based. Put shortly:
(§4)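 Female nude mice bore s.c. HCT 116 tumors (~200 mm³) and received a single i.v. 40 mg/kg dose or vehicle (n=3 per group per time). Tumor, small intestine and large intestine were taken at 6, 24 and 48 h. Frozen sections were stained for pSer10 histone H3 (immunoperoxidase) or by TUNEL. Positive area was calculated as % of tumor cell area; Student's t test.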

Series [8] relates to NCI-H460. The series is described as follows: Induction of apoptosis in human NCI-H460 cells assessed as conversion of cleaved PRAP protein to fragment at 100 nmol/L incubated for 48 hrs by westernblot analysis. Type of series: functional, cell-based. The method, boiled down:
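Exponentially growing NCI-H460 cells treated with compound or DMSO control for 24 or 48 h, then harvested. Cleaved PARP fragment detected by Western blot.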

Series [9] concerns HCT-116. Nature of the series: Antitumor activity against human HCT-116 cells xenografted in BomTac:NMRI-Foxn1nu mouse assessed as early apoptosis at 40 mg/kg, iv 24 hrs after administration by tunel staining based immunohistochemistry analysis. Type of series: functional, organism-based. The method, boiled down:
as §4

The subject of series [10] is HCT-116. The series is described as follows: Antitumor activity against human HCT-116 cells xenografted in BomTac:NMRI-Foxn1nu mouse assessed as T/C at 30 mg/kg, iv administered once a week upto 6 weeks relative to control. Type of series: functional. The method, boiled down:
as §1

Series [11] in a line: AUC (0-24hrs) in BomTac:NMRI-Foxn1nu mouse at 50 mg/kg, po by HPLC-MS/MS analysis. The format is ADME, organism-based. The conditions noted are these: in vivo. Put shortly:
(§5)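 Single oral dose to female nude mice or male Wistar rats. EDTA plasma was collected over 24 h and quantified by LC-MS/MS after extraction with internal standard. AUC0-24 was calculated from the concentration-time profile by the trapezoidal rule using noncompartmental analysis.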

For a further series, the system named is Granta-519. Nature of the series: Antimitotic activity against human Granta-519 cells assessed as inhibition of cell proliferation incubated for 72 hrs by Alamar blue based fluorescence spectrophotometric analysis. Type of series: functional. The conditions noted are these: Granta-519, 72 h. The method, boiled down: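 Cancer cell lines were cultured per supplier instructions and exposed to various inhibitor concentrations for 72 h. Growth was read as Alamar blue conversion by fluorescence. EC50 (50% growth inhibition) was extrapolated from the dose-response curve fit.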
On the technique in general: The colour change of resazurin is a common sign of viable cells or microbes.

Series [12] in a line: AUC (0 to 24 hrs) in human HCT-116 cells xenografted in BomTac:NMRI-Foxn1nu mouse at 50 mg/kg, po administered once a week upto 6 weeks by HPLC-MS/MS analysis. Type of series: ADME, organism-based. The note with it: in vivo, 1008 h.
Series [13] can be described thus: Drug uptake in human HCT-116 cells xenografted in BomTac:NMRI-Foxn1nu mouse plasma at 35 mg/kg, iv measured after 1 hrs by HPLC-MS/MS analysis. The format is ADME, organism-based. Put shortly:
as §2

Series [14] is described as follows: Tmax in BomTac:NMRI-Foxn1nu mouse at 50 mg/kg, po by HPLC-MS/MS analysis. The format is ADME, organism-based. The note with it: in vivo. The method, boiled down:
(§6)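 Single oral gavage of BI 6727 suspended in 0.5% hydroxyethyl-cellulose (10 mL/kg) to female nude mice or male Wistar rats. EDTA plasma levels measured over time by HPLC-MS/MS with internal standard. AUC0-24 by trapezoidal rule. Parameters from noncompartmental analysis.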

The test system of series [15] is HCT-116. The series is described as follows: Antitumor activity against human HCT-116 cells xenografted in BomTac:NMRI-Foxn1nu mouse assessed as T/C at 50 mg/kg, po administered once a week upto 6 weeks relative to control. The format is functional. The method, boiled down:
as §1

The nature of series [16]: AUC (0 to infinity) in BomTac:NMRI-Foxn1nu mouse at 35 mg/kg, iv by HPLC-MS/MS analysis. The format is ADME, organism-based. The conditions noted are these: in vivo. The method, boiled down: as §3
Series [17] can be described thus: Oral bioavailability in Wistar rat at 30 mg/kg by HPLC-MS/MS analysis. The format is ADME, organism-based. The note with it: in vivo. The method, boiled down: as §6
The nature of series [18]: AUC (0-24hrs) in Wistar rat at 30 mg/kg, po by HPLC-MS/MS analysis. Type of series: ADME, organism-based. The conditions noted are these: in vivo. Put shortly: as §5
A short description of series [19]: AUC (0 to 24 hrs) in human HCT-116 cells xenografted in BomTac:NMRI-Foxn1nu mouse at 30 mg/kg, iv administered once a week upto 6 weeks by HPLC-MS/MS analysis. The format is ADME, organism-based. The conditions noted are these: in vivo, 1008 h.
Series [20] relates to HCT-116. The series is described as follows: Antitumor activity against human HCT-116 cells xenografted in BomTac:NMRI-Foxn1nu mouse assessed as tumor regression at 20 mg/kg, iv administered twice a week on consecutive days. Type of series: functional, organism-based. The method, boiled down:
as §1

Series [21] has as its system HCT-116. Nature of the series: Antitumor activity against human HCT-116 cells xenografted in BomTac:NMRI-Foxn1nu mouse assessed as tumor regression at 15 mg/kg, iv administered twice a week on consecutive days. Type of series: functional, organism-based. Put shortly: as §1

In general, T/C refers to the result in the treated group divided by that in the control group, in per cent. What is called AUC(0-inf) is total exposure, with the tail of the curve extrapolated. As a reminder, the AUC is concentration integrated over time. Lower therefore signals low exposure. By AUC(0-t) is commonly meant exposure summed from dosing to a finite time, without extrapolation to infinity. High values mean high exposure, low ones low exposure. The term EC50 denotes the concentration giving half of the maximal effect. In general, Tmax refers to the time at which the peak concentration occurs. The bioavailability is dose-corrected exposure relative to a reference, in per cent.

Calls of active or inactive are those of the source. No cut-off for these calls is given here.

On to `CC[C@@H]1C(=O)N(C)c2cnc(Nc3ccc(C(=O)N[C@H]4CC[C@H](N5CCN(CC6CC6)CC5)CC4)cc3OC)nc2N1C(C)C` [VOLASERTIB], for which the T/C in the series on HCT-116 [1] was found to be 1%; in the series with HCT-116 [10] it was 3%; with HCT-116 [15], 2%. Besides, in series [2], the concentration at 8 h is 32 µM. Further, the outcome in the series with HCT-116 [3], in the series with NCI-H460 [4], with NCI-H460 [8], in the series on HCT-116 [9], in the series with HCT-116 [20] and with HCT-116 [21] was Active. For the same molecule, the AUC(0-inf) in series [5] amounted to 30 µM·h; in [16], 100 µM·h. Besides, the AUC amounted to 75 µM·h in series [6], 44 µM·h in [12] and 52 µM·h in series [19]. Also, the result with HCT-116 [7] was inactive. In addition, the AUC(0-t) in series [11] is 58 µM·h; in series [18], 34 µM·h. Also, the concentration giving a half-maximal response (EC50) in the series on Granta-519 was determined as 15 nM. The molecule also registered a concentration at 1 h in series [13] of 7 µM. In series [14], the Tmax turned out to be 1.7 h. The molecule further registered a bioavailability in series [17] of 55%.

(Values after ChEMBL document CHEMBL5661977, “BI 6727, a Polo-like kinase inhibitor with improved pharmacokinetic profile and broad antitumor activity” (Clin Cancer Res, 2009).)
